# Tests used:
# [1] = biological target: T1, Cytosolic phospholipase A2 (Homo sapiens) (UniProt P47712); experiment: Inhibition of human group 4A cytosolic Ca2+-dependent phospholipase A2 at 0.091 mole fraction by modified Dole assay
# T1 sequence (whole entry): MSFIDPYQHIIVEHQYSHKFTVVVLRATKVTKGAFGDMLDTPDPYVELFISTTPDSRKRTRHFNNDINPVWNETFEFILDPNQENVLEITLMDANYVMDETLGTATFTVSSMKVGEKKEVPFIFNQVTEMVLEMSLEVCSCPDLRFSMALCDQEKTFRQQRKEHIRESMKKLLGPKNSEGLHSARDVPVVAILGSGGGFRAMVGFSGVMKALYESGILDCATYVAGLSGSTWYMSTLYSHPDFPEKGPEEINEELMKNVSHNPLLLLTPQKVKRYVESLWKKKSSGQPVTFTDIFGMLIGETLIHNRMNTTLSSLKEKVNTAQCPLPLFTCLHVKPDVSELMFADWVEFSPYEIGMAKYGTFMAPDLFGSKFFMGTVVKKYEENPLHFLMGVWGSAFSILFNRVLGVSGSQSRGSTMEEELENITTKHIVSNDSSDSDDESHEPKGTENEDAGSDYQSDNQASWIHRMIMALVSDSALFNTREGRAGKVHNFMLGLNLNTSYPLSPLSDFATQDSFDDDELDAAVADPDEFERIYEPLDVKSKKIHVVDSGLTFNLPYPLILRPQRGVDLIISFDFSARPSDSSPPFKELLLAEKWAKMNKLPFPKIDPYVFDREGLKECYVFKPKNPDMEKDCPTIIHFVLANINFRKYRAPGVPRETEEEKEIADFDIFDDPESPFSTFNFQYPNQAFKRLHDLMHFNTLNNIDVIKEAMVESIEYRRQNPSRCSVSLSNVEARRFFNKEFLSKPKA
# Summary of the method: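 Buffer: 100 mM HEPES pH 7.5, 90 μM CaCl2, 2 mM DTT, 0.1 mg/ml BSA. Inhibitor present at 0.091 mole fraction of the total substrate interface; percent inhibition determined.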
# [2] = biological target: T2, 85/88 kDa calcium-independent phospholipase A2 (Homo sapiens) (UniProt O60733); experiment: Inhibition of human group 6A cytosolic Ca(2+)-independent phospholipase A2 at 0.091 mole fraction by modified Dole assay
# T2 sequence (whole entry): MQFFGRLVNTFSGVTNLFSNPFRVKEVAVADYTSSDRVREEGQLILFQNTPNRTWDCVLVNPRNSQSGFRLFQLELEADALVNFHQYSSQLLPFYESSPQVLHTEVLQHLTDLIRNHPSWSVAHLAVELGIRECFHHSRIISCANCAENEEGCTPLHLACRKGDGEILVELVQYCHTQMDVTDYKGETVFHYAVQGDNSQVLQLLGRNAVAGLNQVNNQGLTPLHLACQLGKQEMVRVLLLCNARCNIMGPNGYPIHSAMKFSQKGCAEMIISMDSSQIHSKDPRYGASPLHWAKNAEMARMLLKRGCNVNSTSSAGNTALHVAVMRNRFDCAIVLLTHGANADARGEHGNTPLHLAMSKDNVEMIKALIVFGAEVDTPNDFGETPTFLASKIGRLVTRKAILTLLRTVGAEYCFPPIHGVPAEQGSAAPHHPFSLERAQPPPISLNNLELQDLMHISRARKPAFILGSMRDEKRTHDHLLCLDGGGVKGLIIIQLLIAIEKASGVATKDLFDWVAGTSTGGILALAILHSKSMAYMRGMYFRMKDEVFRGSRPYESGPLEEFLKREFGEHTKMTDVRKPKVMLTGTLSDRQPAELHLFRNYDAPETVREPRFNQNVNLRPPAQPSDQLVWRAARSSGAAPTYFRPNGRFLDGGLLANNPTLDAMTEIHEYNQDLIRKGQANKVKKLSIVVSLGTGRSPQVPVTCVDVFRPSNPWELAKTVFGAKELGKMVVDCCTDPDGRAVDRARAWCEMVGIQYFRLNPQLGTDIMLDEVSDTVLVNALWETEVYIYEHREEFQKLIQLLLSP
# [3] = biological target: T3, Phospholipase A2 group V (Homo sapiens) (UniProt P39877); experiment: Inhibition of human group 5 Ca2+-dependent secretory phospholipase A2 at 0.091 mole fraction by modified Dole assay
# T3 sequence (whole entry): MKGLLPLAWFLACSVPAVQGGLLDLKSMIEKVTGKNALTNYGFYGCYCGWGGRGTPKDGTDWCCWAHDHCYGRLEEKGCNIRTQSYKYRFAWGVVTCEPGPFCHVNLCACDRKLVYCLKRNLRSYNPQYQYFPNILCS
Structure (SMILES),inhibition [1] [%],inhibition [2] [%],inhibition [3] [%]
CCCC[C@H](CCC(=O)O)NC(=O)CCCCCCc1ccccc1,< 25,< 25,95
CCCCCCCCCCCCCCC(=O)C(=O)NCCCCOCC,62,51,64
C=CCOC(=O)CCCNC(=O)C(=O)CCCCCCCCCCCCCC,53,63,38
CCCCCCCCCCCCCCC(=O)C(=O)NCCC(=O)OCC,44,51,59
COC(=O)CNC(=O)CCCCCCc1ccccc1,< 25,< 25,< 25
CCCCCCCCCCCCCCC(=O)C(=O)N[C@@H](CCCC)CCCCC(=O)OCC,62,66,< 25
CC(C)(C)OC(=O)CCNC(=O)C(=O)CCCCCCc1ccccc1,82,81,69
CCCCCCCCCCCCCCC(=O)C(=O)NCCC(=O)OC(C)(C)C,79,54,72
CCCCCCCCCCCCCCC(=O)C(=O)NCC(=O)OCC,74,62,62
CCCCCCCCCCCCCCC(=O)C(=O)NCCC(=O)OC,< 25,< 25,48
CCCCCCCCCCCCCCC(=O)C(=O)NCCCCC(=O)OCC,31,35,47
CCCCCCCCCCCCCCC(=O)C(=O)NCCCCC(=O)OC(C)(C)C,74,62,72
CCCCCCCCCCCCCCC(=O)C(=O)N[C@@H](C)CCC(=O)OC(C)(C)C,85,72,87
CCCCCCCCCCCCCCC(=O)C(=O)NCC(=O)OC,62,45,52
CCCCCCCCCCCCCCC(=O)C(=O)N[C@H](/C=C/C=C/C(=O)OCC)CCCC,64,74,52
CCCC[C@@H](CCC(=O)O)NC(=O)CCCCCCc1ccccc1,< 25,< 25,< 25
CCCCCCCCCCCCCCC(=O)C(=O)Nc1ccc(C(=O)OCC)cc1,87,< 25,78
CCCCCCCCCCCCCCC(=O)C(=O)N[C@H](/C=C/C=C/C(=O)O)CCCC,85,< 25,< 25
CC(C)(C)OC(=O)CCNC(=O)CCCCCCc1ccccc1,36,57,66
CCCCCCCCCCCCCCC(=O)C(=O)NCCCCC(=O)OC,< 25,< 25,42
CCCCCCCCCCCCCCC(=O)C(=O)NCCCC(=O)OCc1ccccc1,35,< 25,38
CCCCCCCCCCCCCCC(=O)C(=O)NCC(=O)OC(C)(C)C,80,53,82
CCCCCCCCCCCCCCC(=O)C(=O)N[C@@H](CCCC)CCC(=O)OC,87,78,86
COC(=O)CNC(=O)C(=O)CCCCCCc1ccccc1,54,31,30
CCCCCCCCCCCCCCC(=O)C(=O)NCCCC(=O)CCCC,32,< 25,< 25
CCCCCCCCCCCCCCC(=O)C(=O)N[C@H](CCC(=O)OC)CC(C)C,83,65,65

# Source: ChEMBL document CHEMBL1152193, “Structure-activity relationships of natural and non-natural amino acid-based amide and 2-oxoamide inhibitors of human phospholipase A(2) enzymes” (Bioorg Med Chem, 2008)
